Active and inactive are the calls of the source.
Assays:
CT26 [1] = experiment: Antitumor immunity against mouse CT26 cells implanted in BALB/c mouse assessed as increase in Teff/Treg ratio at 25 ug, ip administered once a week with anti-PD-1 antibody for 23 days by flow cytometry analysis; assay type: functional, organism-based; settings: dose 25.0 µg, time 23.0 day
In short: (§1)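 CT26-bearing BALB/c mice (n = 5) were treated ip once weekly with agonist, alone or with anti-PD-1 (200 μg, twice weekly). Tumours were harvested 23 days after implantation, enzymatically and mechanically dissociated into single cells, and stained for surface markers plus intracellular FoxP3 after fixation/permeabilisation. Cells were gated within CD45⁺ for CD11c⁺ DCs, CD11b⁺F4/80⁺MHCII⁺ (M1), CD206⁺ (M2), CD3/CD4/CD8, and CD4⁺CD25⁺FoxP3⁺ Treg, then analysed by flow cytometry.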

CT26 [2] = experiment: Antitumor immunity against mouse CT26 cells implanted in BALB/c mouse assessed as increase in infiltration of CD8+ T cytotoxic lymphocytes at 25 ug, ip administered once a week for 23 days by flow cytometry analysis; assay type: functional, organism-based; settings: dose 25.0 µg, time 23.0 day; in short: as §1
CT26 [3] = experiment: Antitumor immunity against mouse CT26 cells implanted in BALB/c mouse assessed as increase in infiltration of CD4+ TH1 cells at 25 ug, ip administered once a week for 23 days by flow cytometry analysis; assay type: functional, organism-based; settings: dose 25.0 µg, time 23.0 day; in short: as §1
[4] = biological target: T1, TLR7 and TLR8 (Homo sapiens) (UniProt Q9NYK1+Q9NR97); experiment: Agonist activity at human TLR7/8 expressed in human PBMC cells assessed as induction of TNFalpha production by measuring concentration required to induce maximal response incubated for 12 hrs by multiplexed immunoassay; assay type: cell-based; settings: filed as agonist
In short: (§2)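 Healthy-volunteer PBMCs from a single donor were isolated by Ficoll−Hypaque gradient and plated at 2.0 × 10⁶ cells/mL. They were stimulated for 12 h with escalating compound concentrations. Supernatants were assayed in duplicate on a 41-analyte magnetic bead cytokine/chemokine panel read by Luminex. EC_max is the concentration giving maximal cytokine induction.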

[5] = biological target: T1, TLR7 and TLR8 (Homo sapiens); experiment: Agonist activity at human TLR7/8 expressed in human PBMC cells assessed as induction of IL-8 production by measuring concentration required to induce maximal response incubated for 12 hrs by multiplexed immunoassay; assay type: cell-based; settings: filed as agonist; in short: as §2
[6] = Acute toxicity in BALB/c mouse assessed as white discharge from eyes at 15 to 80 mg/kg, ip administered as single dose; assay type: organism-based; settings: in vivo, dose 15-80 mg/kg
[7] = biological target: T1, TLR7 and TLR8 (Homo sapiens); experiment: Agonist activity at human TLR7/8 expressed in human PBMC cells assessed as induction of IL-12p40 production by measuring concentration required to induce maximal response incubated for 12 hrs by multiplexed immunoassay; assay type: cell-based; settings: filed as agonist; in short: as §2
CT26 [8] = experiment: Antitumor activity against mouse CT26 cells implanted in BALB/c mouse assessed as tumor growth delay at 25 ug, ip administered once per week and measured every 3 days for 23 days; assay type: functional, organism-based; settings: dose 25.0 µg, time 23.0 day
In short: (§3)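 Subcutaneous CT26 tumours were grown in BALB/c mice, with cells cultured in DMEM/10% FBS. At a mean tumour size of 100 mm³, mice were randomised (n = 5/group). Agonist was given ip once weekly; anti-PD-1 or IgG isotype was given ip at 200 μg twice weekly. Tumour volume (V = 1/2ab²) was measured every 3 days. Mice were euthanised at 2000 mm³.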

[9] = Toxicity in BALB/c mouse implanted with mouse CT26 cells assessed as decrease in body weight at 25 ug, ip administered once a week in presence of anti-PD-1 antibodies for 23 days; assay type: organism-based; settings: in vivo, 552 h, dose 25 µg, time 23 day
In short: (§4)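 CT26 subcutaneous tumor-bearing BALB/c mice (n = 5) were treated from 100 mm³ tumor volume. TLR7/8 agonist was given ip once weekly, alone or with anti-PD-1 antibody (200 μg ip, twice weekly). Body weight was tracked over the treatment period and reported as mean ± SEM.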

[10] = biological target: T1, TLR7 and TLR8 (Homo sapiens); experiment: Agonist activity at human TLR7/8 expressed in human PBMC cells assessed as induction of G-CSF production by measuring concentration required to induce maximal response incubated for 12 hrs by multiplexed immunoassay; assay type: cell-based; settings: filed as agonist; in short: as §2
CT26 [11] = experiment: Antitumor immunity against mouse CT26 cells implanted in BALB/c mouse assessed as increase in Teff/Treg ratio at 25 ug, ip administered once a week for 23 days by flow cytometry analysis; assay type: functional, organism-based; settings: dose 25.0 µg, time 23.0 day; in short: as §1
[12] = biological target: T1, TLR7 and TLR8 (Homo sapiens); experiment: Agonist activity at human TLR7/8 expressed in human PBMC cells assessed as induction of IL-1beta production by measuring concentration required to induce maximal response incubated for 12 hrs by multiplexed immunoassay; assay type: cell-based; settings: filed as agonist; in short: as §2
[13] = biological target: T1, TLR7 and TLR8 (Homo sapiens); experiment: Agonist activity at human TLR7/8 expressed in human PBMC cells assessed as induction of INF-gamma production by measuring concentration required to induce maximal response incubated for 12 hrs by multiplexed immunoassay; assay type: cell-based; settings: filed as agonist; in short: as §2
[14] = biological target: T1, TLR7 and TLR8 (Homo sapiens); experiment: Agonist activity at human TLR7/8 expressed in human PBMC cells assessed as induction of IP-10 production by measuring concentration required to induce maximal response incubated for 12 hrs by multiplexed immunoassay; assay type: cell-based; settings: filed as agonist; in short: as §2
[15] = Acute toxicity in BALB/c mouse assessed as white discharge from eyes at 15 to 80 mg/kg, ip administered as single dose measured after 24 hrs; assay type: organism-based; settings: in vivo, dose 15-80 mg/kg
[16] = Subacute toxicity in BALB/c mouse assessed as body weight loss at 1.12 g, ip administered as single dose; assay type: organism-based; settings: in vivo
In short: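 Subacute study in BALB/c mice, with treated and control groups. Body weight was recorded every day. Spleens were weighed and photographed, and tissues were examined by H&E staining.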

[17] = Subacute toxicity in BALB/c mouse assessed as splenomegaly at 15 mg/kg, ip administered as single dose; assay type: organism-based; settings: in vivo
In short: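 Subacute toxicity study in BALB/c mice given ip TLR7/8 agonist. Spleens from treated and control groups were weighed and photographed. Body weight was recorded every day.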

[18] = biological target: T1, TLR7 and TLR8 (Homo sapiens); experiment: Agonist activity at human TLR7/8 expressed in human PBMC cells assessed as induction of IL-6 production by measuring concentration required to induce maximal response incubated for 12 hrs by multiplexed immunoassay; assay type: cell-based; settings: filed as agonist; in short: as §2
[19] = Acute toxicity in BALB/c mouse assessed as mild diarrhea at 15 to 80 mg/kg, ip administered as single dose measured after 24 hrs; assay type: organism-based; settings: in vivo, dose 15-80 mg/kg
[20] = Toxicity in BALB/c mouse implanted with mouse CT26 cells assessed as decrease in body weight at 25 ug, ip administered once a week for 23 days; assay type: organism-based; settings: in vivo, 552 h, dose 25 µg, time 23 day; in short: as §4
[21] = biological target: T1, TLR7 and TLR8 (Homo sapiens); experiment: Agonist activity at human TLR7/8 expressed in human PBMC cells assessed as induction of IL-10 production by measuring concentration required to induce maximal response incubated for 12 hrs by multiplexed immunoassay; assay type: cell-based; settings: filed as agonist; in short: as §2
[22] = Acute toxicity in BALB/c mouse assessed as maximum tolerated dose; settings: in vivo
[23] = Acute toxicity in BALB/c mouse assessed as decrease in locomotor activity at 15 to 80 mg/kg, ip administered as single dose; assay type: organism-based; settings: in vivo, dose 15-80 mg/kg
[24] = Acute toxicity in BALB/c mouse assessed as mortality at 120 mg/kg, ip administered as single dose; assay type: organism-based; settings: in vivo
[25] = biological target: T1, TLR7 and TLR8 (Homo sapiens); experiment: Agonist activity at human TLR7/8 expressed in human PBMC cells assessed as induction of MCP-1 production by measuring concentration required to induce maximal response incubated for 12 hrs by multiplexed immunoassay; assay type: cell-based; settings: filed as agonist; in short: as §2
[26] = Acute toxicity in BALB/c mouse assessed as body weight loss at 60 mg/kg, ip administered as single dose relative to control; assay type: organism-based; settings: in vivo
[27] = biological target: T1, TLR7 and TLR8 (Homo sapiens); experiment: Agonist activity at human TLR7/8 expressed in human PBMC cells assessed as induction of MIP-1alpha production by measuring concentration required to induce maximal response incubated for 12 hrs by multiplexed immunoassay; assay type: cell-based; settings: filed as agonist; in short: as §2
[28] = Acute toxicity in BALB/c mouse assessed as decrease in locomotor activity at 15 to 80 mg/kg, ip administered as single dose measured after 24 hrs; assay type: organism-based; settings: in vivo, dose 15-80 mg/kg
CT26 [29] = experiment: Antitumor activity against mouse CT26 cells implanted in BALB/c mouse assessed as reduction in tumor volume at 25 ug, ip administered once a week in presence of anti-PD-1 antibodies and measured every 3 days for 23 days; assay type: functional, organism-based; settings: dose 25.0 µg, time 23.0 day; in short: as §3
[30] = biological target: T1, TLR7 and TLR8 (Homo sapiens); experiment: Agonist activity at human TLR7/8 expressed in human PBMC cells assessed as induction of VEGF secretion incubated for 12 hrs by multiplexed immunoassay; assay type: cell-based; settings: filed as agonist; in short: as §2
[31] = Acute toxicity in BALB/c mouse assessed as mild diarrhea at 15 to 80 mg/kg, ip administered as single dose; assay type: organism-based; settings: in vivo, dose 15-80 mg/kg
CT26 [32] = experiment: Antitumor immunity against mouse CT26 cells implanted in BALB/c mouse assessed as increase in infiltration of CD8+ T cytotoxic lymphocytes at 25 ug, ip administered once a week with anti-PD-1 antibody for 23 days by flow cytometry analysis; assay type: functional, organism-based; settings: dose 25.0 µg, time 23.0 day; in short: as §1
CT26 [33] = experiment: Antitumor immunity against mouse CT26 cells implanted in BALB/c mouse assessed as increase in infiltration of CD4+ TH1 cells at 25 ug, ip administered once a week with anti-PD-1 antibody for 23 days by flow cytometry analysis; assay type: functional, organism-based; settings: dose 25.0 µg, time 23.0 day; in short: as §1
[34] = Acute toxicity in BALB/c mouse assessed as body weight regain at 60 mg/kg, ip administered as single dose measured after 3 days; assay type: organism-based; settings: in vivo, 72 h, time 3 day

CCOCc1nc2c(N)nc3ccccc3c2n1CC(C)(C)O [RESIQUIMOD]
Non-Toxic: Activity [9] | Activity [15] | Activity [19] | Activity [20] | Activity [28] | Activity [34]
8.7%: Activity [26]
active: Activity (CT26 [1]) | Activity (CT26 [2]) | Activity (CT26 [3]) | Activity (CT26 [8]) | Activity (CT26 [11]) | Activity (CT26 [29]) | Activity [30] | Activity (CT26 [32]) | Activity (CT26 [33])
80 mg/kg: MTD [22]
Toxic: Activity [6] | Activity [16] | Activity [17] | Activity [23] | Activity [24] | Activity [31]
2 µg/mL: ECmax [4] | ECmax [5] | ECmax [7] | ECmax [10] | ECmax [12] | ECmax [13] | ECmax [14] | ECmax [18] | ECmax [21] | ECmax [25] | ECmax [27]

Reference: ChEMBL document CHEMBL5036324 (J Med Chem, 2021)
